ChEMBL document CHEMBL2424622, “Development of amino-pyrimidine inhibitors of c-Jun N-terminal kinase (JNK): kinase profiling guided optimization of a 1,2,3-benzotriazole lead” (Bioorg Med Chem Lett, 2013)
Values after ≈ are worked out from the molar mass of the structure shown. Each block holds one molecule with its values, some of them ahead of it.

How the values were obtained:
[1] = target: Serine/threonine-protein kinase 25 (Homo sapiens) (UniProt O00506); assay: Competitive binding affinity to STK25 (unknown origin) at 10 uM in presence of ATP relative to control
[2] = target: Serine/threonine-protein kinase SIK2 (Homo sapiens) (UniProt Q9H0K1); assay: Competitive binding affinity to QIK (unknown origin) at 10 uM in presence of ATP relative to control
Sequence of Serine/threonine-protein kinase SIK2 (Homo sapiens) (Q9H0K1 whole entry, looked up): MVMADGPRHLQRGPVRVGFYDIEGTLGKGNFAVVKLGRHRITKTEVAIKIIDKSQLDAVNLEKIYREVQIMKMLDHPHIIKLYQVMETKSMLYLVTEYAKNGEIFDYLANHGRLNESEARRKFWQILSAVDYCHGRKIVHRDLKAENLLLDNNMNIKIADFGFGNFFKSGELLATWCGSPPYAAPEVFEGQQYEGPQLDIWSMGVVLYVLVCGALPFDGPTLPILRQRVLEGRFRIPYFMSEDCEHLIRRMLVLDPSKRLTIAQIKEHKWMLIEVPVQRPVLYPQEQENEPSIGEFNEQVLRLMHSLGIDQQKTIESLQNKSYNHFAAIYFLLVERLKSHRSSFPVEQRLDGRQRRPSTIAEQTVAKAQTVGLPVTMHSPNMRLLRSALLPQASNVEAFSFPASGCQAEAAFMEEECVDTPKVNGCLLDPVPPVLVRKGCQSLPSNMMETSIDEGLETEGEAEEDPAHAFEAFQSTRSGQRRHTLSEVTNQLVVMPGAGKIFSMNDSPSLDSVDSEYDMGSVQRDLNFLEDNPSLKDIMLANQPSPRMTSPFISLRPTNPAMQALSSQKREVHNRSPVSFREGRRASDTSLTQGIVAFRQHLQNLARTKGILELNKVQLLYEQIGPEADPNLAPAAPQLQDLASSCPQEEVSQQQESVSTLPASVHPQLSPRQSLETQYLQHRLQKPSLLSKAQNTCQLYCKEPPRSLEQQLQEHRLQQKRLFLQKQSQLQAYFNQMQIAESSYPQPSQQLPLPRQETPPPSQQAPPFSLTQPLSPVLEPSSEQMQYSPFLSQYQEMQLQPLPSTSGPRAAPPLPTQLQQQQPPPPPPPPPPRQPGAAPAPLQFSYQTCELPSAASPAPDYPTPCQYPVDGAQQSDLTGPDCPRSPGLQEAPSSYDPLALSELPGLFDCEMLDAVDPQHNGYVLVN

[3] = target: Serine/threonine-protein kinase 24 (Homo sapiens) (UniProt Q9Y6E0); assay: Competitive binding affinity to STK24 (unknown origin) at 10 uM in presence of ATP relative to control
Sequence of Serine/threonine-protein kinase 24 (Homo sapiens) (Q9Y6E0 whole entry, looked up): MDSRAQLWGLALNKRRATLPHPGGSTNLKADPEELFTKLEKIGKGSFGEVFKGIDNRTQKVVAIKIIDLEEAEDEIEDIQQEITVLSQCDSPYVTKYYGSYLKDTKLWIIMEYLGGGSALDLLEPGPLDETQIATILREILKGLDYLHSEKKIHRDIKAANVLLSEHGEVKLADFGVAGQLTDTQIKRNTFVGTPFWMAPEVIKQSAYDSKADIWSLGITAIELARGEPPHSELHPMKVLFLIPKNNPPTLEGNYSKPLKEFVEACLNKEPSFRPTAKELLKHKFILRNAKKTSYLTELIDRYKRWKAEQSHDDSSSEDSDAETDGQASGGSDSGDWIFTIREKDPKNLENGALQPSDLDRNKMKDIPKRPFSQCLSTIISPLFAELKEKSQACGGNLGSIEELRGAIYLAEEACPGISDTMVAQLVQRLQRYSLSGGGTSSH

[4] = target: Serine/threonine-protein kinase Nek7 (Homo sapiens, UniProt Q8TDX7); assay: Binding affinity to NEK7 (unknown origin)
[5] = AUC (0 to infinity) in Hanover-Wistar rat at 0.5 mg/kg, iv; assay type: ADME, organism-based; design: dose 0.5 mg/kg, route intravenous, time infinity; conditions: plasma
[6] = target: Platelet-derived growth factor receptor beta (Homo sapiens, UniProt P09619); assay: Binding affinity to PDGFRB (unknown origin)
[7] = target: Ribosomal protein S6 kinase alpha-1 (Homo sapiens, UniProt Q15418); assay: Binding affinity to RPS6KA1 (unknown origin)
[8] = target: Cyclin-dependent kinase 11B (Homo sapiens, UniProt P21127); assay: Binding affinity to CDC2L1 (unknown origin)
Sequence of Cyclin-dependent kinase 11B (P21127 whole entry): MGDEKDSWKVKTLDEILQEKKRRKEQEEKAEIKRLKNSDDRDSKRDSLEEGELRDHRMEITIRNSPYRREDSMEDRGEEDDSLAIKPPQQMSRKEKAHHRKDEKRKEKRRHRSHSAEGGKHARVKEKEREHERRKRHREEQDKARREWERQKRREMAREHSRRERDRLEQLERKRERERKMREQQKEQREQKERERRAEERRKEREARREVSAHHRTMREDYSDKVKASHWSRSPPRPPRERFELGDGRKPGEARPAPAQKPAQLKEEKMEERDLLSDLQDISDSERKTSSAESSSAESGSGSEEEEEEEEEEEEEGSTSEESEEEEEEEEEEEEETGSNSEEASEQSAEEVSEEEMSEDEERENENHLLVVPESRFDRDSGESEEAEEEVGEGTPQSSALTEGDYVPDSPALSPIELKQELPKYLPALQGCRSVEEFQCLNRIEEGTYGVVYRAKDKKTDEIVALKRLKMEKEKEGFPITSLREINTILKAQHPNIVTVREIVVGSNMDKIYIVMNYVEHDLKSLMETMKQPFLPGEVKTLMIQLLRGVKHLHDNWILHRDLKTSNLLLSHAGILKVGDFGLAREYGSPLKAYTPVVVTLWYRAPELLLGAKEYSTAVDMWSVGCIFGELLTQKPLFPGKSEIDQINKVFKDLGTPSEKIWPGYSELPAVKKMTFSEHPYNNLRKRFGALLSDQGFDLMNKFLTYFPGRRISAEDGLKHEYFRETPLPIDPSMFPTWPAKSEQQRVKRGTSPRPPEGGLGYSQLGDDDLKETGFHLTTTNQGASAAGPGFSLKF

[9] = target: Death-associated protein kinase 2 (Homo sapiens, UniProt Q9UIK4); assay: Binding affinity to DAPK2 (unknown origin)
[10] = target: Mitogen-activated protein kinase 14 (Homo sapiens, UniProt Q16539); assay: Binding affinity to p38-alpha (unknown origin)
[11] = target: NUAK family SNF1-like kinase 2 (Homo sapiens, UniProt Q9H093); assay: Binding affinity to SNARK (unknown origin)
[12] = target: Dual specificity mitogen-activated protein kinase kinase 6 (Homo sapiens, UniProt P52564); assay: Binding affinity to MEK6 (unknown origin)
[13] = AUC (0 to infinity) in Hanover-Wistar rat at 2 mg/kg, po; assay type: ADME, organism-based; design: time infinity, dose 2 mg/kg, route oral; conditions: plasma
MAP kinase p38 = MAP kinase p38 (Homo sapiens, UniProt O15264+Q15759+Q16539+P53778); assay: Inhibition of p38 (unknown origin)-dependent HSP27 phosphorylation by cell-based assay
eIF-2-alpha kinase GCN2 = eIF-2-alpha kinase GCN2 (Homo sapiens, UniProt Q9P2K8, S808G); assay: Binding affinity to GCN2 kinase domain 2 S808G mutant (unknown origin)
[14] = target: Glycogen synthase kinase-3 beta (Homo sapiens, UniProt P49841); assay: Binding affinity to GSK3B (unknown origin)
[15] = target: Mitogen-activated protein kinase 11 (Homo sapiens, UniProt Q15759); assay: Binding affinity to p38-beta (unknown origin)
[16] = target: Dual specificity mitogen-activated protein kinase kinase 4 (Homo sapiens, UniProt P45985); assay: Binding affinity to MEK4 (unknown origin)
[17] = target: Mitogen-activated protein kinase 3 (Homo sapiens, UniProt P27361); assay: Binding affinity to ERK1 (unknown origin)
Sequence of Mitogen-activated protein kinase 3 (P27361 whole entry): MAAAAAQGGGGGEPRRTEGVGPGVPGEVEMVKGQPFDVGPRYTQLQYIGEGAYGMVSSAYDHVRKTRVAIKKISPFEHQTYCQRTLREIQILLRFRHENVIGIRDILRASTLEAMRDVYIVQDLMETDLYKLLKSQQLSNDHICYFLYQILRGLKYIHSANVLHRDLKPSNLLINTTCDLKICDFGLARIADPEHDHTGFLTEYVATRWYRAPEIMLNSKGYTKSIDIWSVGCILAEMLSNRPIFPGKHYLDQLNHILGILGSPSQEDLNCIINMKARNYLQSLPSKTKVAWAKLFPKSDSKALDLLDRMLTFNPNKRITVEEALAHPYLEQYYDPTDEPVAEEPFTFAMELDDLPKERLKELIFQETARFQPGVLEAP

[18] = Intrinsic clearance in human liver microsomes measured per mg of protein; assay type: ADME, Microsome; conditions: read-out: CLH
[19] = Intrinsic permeability from basolateral to apical side in human Caco2 cells at 10 uM; assay type: ADME, cell-based; conditions: Caco-2, read-out: permeability
[20] = Half life in Hanover-Wistar rat at 0.5 mg/kg, iv; assay type: ADME, organism-based; design: dose 0.5 mg/kg, route intravenous; conditions: in vivo
[21] = target: Serine/threonine-protein kinase Nek5 (Homo sapiens, UniProt Q6P3R8); assay: Binding affinity to NEK5 (unknown origin)
[22] = target: Glycogen synthase kinase-3 alpha (Homo sapiens, UniProt P49840); assay: Binding affinity to GSK3A (unknown origin)
LIM domain kinase 2 = LIM domain kinase 2 (Homo sapiens, UniProt P53671); assay: Binding affinity to LIMK2 (unknown origin)
Sequence of LIM domain kinase 2 (P53671 whole entry, the tested form may be a part): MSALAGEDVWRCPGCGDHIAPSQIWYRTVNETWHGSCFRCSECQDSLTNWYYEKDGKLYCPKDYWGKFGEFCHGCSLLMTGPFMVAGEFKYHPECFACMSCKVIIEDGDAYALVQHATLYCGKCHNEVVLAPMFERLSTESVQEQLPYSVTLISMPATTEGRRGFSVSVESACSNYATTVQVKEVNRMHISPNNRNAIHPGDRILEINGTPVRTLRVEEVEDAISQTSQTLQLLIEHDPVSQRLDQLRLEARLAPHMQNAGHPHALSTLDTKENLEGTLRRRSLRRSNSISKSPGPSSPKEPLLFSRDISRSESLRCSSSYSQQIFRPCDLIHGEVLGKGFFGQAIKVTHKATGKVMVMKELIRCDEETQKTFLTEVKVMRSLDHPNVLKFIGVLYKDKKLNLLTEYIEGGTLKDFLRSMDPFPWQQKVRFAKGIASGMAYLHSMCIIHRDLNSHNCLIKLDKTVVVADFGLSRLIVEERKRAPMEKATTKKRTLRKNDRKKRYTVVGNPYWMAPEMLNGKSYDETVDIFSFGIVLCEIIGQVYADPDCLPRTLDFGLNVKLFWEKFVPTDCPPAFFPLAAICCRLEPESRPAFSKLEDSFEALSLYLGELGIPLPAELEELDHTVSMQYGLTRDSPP

[23] = target: Interferon-induced, double-stranded RNA-activated protein kinase (Homo sapiens, UniProt P19525); assay: Binding affinity to PRKR (unknown origin)
[24] = target: Cyclin-dependent kinase 7 (Homo sapiens, UniProt P50613); assay: Binding affinity to CDK7 (unknown origin)
[25] = Clearance in human liver microsomes; assay type: ADME, Microsome; conditions: read-out: CLH
Method in brief: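 Intrinsic clearance was measured in vitro in human liver microsomes and expressed per mg microsomal protein.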

Rattus norvegicus [26] = assay: Cmax in Hanover-Wistar rat at 20 mg/kg, po; assay type: ADME, organism-based; design: dose 20 mg/kg, route oral; conditions: in vivo
[27] = target: Mitogen-activated protein kinase 4 (Homo sapiens, UniProt P31152); assay: Binding affinity to ERK4 (unknown origin)
Sequence of Mitogen-activated protein kinase 4 (P31152 whole entry): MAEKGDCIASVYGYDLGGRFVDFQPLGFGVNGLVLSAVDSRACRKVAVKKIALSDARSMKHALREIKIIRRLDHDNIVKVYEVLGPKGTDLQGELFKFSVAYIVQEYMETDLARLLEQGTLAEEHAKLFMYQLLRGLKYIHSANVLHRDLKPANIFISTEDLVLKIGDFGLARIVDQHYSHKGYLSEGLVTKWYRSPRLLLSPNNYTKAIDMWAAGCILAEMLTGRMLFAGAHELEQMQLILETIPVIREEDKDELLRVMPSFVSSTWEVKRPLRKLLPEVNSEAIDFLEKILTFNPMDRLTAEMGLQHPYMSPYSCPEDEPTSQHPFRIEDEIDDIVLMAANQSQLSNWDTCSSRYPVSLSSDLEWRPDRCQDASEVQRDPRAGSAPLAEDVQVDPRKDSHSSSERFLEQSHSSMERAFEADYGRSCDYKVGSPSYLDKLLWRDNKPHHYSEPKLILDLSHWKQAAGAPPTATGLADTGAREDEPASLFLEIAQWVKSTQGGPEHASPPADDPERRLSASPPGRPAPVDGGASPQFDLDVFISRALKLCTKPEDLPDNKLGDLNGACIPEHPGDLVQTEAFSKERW

[28] = target: MAP kinase-interacting serine/threonine-protein kinase 1 (Homo sapiens, UniProt Q9BUB5); assay: Binding affinity to MKNK1 (unknown origin)
[29] = Oral bioavailability in Hanover-Wistar rat at 20 mg/kg; assay type: ADME, organism-based; conditions: in vivo
LIM domain kinase 1 = LIM domain kinase 1 (Homo sapiens, UniProt P53667); assay: Binding affinity to LIMK1 (unknown origin)
[30] = target: Dual specificity protein kinase TTK (Homo sapiens, UniProt P33981); assay: Binding affinity to TTK (unknown origin)
Sequence of Dual specificity protein kinase TTK (P33981 whole entry): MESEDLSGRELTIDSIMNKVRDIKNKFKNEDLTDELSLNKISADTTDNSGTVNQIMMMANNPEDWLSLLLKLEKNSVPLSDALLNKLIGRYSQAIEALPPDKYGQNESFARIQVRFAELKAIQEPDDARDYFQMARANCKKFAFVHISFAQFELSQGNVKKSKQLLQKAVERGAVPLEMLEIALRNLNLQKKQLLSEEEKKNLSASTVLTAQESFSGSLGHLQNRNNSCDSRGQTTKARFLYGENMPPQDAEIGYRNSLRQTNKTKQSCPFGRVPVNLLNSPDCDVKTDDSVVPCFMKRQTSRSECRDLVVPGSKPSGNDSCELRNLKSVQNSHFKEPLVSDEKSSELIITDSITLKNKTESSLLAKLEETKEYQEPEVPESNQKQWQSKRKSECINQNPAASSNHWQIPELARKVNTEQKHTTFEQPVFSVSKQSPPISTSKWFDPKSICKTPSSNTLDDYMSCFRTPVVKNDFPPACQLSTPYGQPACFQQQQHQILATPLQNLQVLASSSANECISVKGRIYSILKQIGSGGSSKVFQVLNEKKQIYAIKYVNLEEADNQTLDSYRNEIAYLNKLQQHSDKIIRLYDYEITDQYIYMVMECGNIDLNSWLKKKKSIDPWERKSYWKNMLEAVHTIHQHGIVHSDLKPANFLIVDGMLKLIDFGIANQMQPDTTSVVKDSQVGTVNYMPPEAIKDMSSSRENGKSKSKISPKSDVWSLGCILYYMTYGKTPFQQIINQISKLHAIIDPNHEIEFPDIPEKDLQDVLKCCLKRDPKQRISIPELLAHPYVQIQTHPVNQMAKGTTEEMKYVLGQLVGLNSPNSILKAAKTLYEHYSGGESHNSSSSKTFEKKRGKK

[31] = target: Serine/threonine-protein kinase 17A (Homo sapiens, UniProt Q9UEE5); assay: Binding affinity to DRAK1 (unknown origin)
[32] = target: Mitogen-activated protein kinase 7 (Homo sapiens, UniProt Q13164); assay: Binding affinity to ERK5 (unknown origin)
[33] = target: Calcium/calmodulin-dependent protein kinase type 1 (Homo sapiens, UniProt Q14012); assay: Binding affinity to CAMK1 (unknown origin)
[34] = Half life in Hanover-Wistar rat at 2 mg/kg, po; assay type: ADME, organism-based; design: dose 2 mg/kg, route oral; conditions: in vivo
[35] = Oral bioavailability in Hanover-Wistar rat at 2 mg/kg; assay type: ADME, organism-based; conditions: in vivo
[36] = target: Death-associated protein kinase 3 (Homo sapiens, UniProt O43293); assay: Binding affinity to DAPK3 (unknown origin)
[37] = target: Serine/threonine-protein kinase DCLK3 (Homo sapiens, UniProt Q9C098); assay: Binding affinity to DCAMKL3 (unknown origin)
[38] = target: Mitogen-activated protein kinase 8 (Homo sapiens, UniProt P45983); assay: Binding affinity to JNK1 (unknown origin)
Sequence of Mitogen-activated protein kinase 8 (P45983 whole entry): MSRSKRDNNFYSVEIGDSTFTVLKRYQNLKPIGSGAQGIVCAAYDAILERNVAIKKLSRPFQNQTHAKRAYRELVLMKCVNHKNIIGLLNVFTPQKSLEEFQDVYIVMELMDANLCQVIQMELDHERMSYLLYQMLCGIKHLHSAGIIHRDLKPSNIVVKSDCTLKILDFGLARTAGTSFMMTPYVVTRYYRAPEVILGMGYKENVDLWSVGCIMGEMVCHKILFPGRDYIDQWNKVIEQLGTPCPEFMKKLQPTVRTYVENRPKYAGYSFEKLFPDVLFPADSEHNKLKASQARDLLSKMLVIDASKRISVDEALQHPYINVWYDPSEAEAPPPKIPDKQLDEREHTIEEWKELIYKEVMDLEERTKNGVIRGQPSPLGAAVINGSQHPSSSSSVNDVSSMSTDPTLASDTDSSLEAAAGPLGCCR

Rattus norvegicus [39] = assay: Cmax in Hanover-Wistar rat at 2 mg/kg, po; assay type: ADME, organism-based; design: dose 2 mg/kg, route oral; conditions: in vivo
[40] = Half life in Hanover-Wistar rat at 20 mg/kg, po; assay type: ADME, organism-based; design: dose 20 mg/kg, route oral; conditions: in vivo
[41] = Intrinsic clearance in rat liver microsomes measured per mg of protein; assay type: ADME, Microsome; conditions: read-out: CLH
[42] = Equilibrium aqueous solubility in phosphate buffer at pH 6.5 at 25 degC; assay type: physicochemical
[43] = target: Atypical kinase COQ8B, mitochondrial (Homo sapiens, UniProt Q96D53); assay: Binding affinity to ADCK4 (unknown origin)
[44] = target: Citron Rho-interacting kinase (Homo sapiens, UniProt O14578); assay: Binding affinity to CIT (unknown origin)
[45] = target: Cyclin-dependent kinase 11A (Homo sapiens, UniProt Q9UQ88); assay: Binding affinity to CDC2L2 (unknown origin)
[46] = target: Serine/threonine-protein kinase Nek1 (Homo sapiens, UniProt Q96PY6); assay: Binding affinity to NEK1 (unknown origin)
[47] = Intrinsic permeability from apical to basolateral side in human Caco2 cells at 10 uM; assay type: ADME, cell-based; conditions: Caco-2, read-out: permeability

inhibition [1]: 85%
inhibition [2]: < 50%
inhibition [3]: 93%
SMILES: O[C@H]1CC[C@H](Nc2nccc(-c3n[nH]c4ccccc34)n2)CC1

Kd [4]: 6900 nM
AUC(0-inf) [5]: 1850 ng·h/mL
Kd [6]: 6800 nM
Kd [7]: 2100 nM
Kd [8]: 1300 nM
Kd [10]: 8800 nM
Kd [11]: 2600 nM
Kd [12]: 310 nM
AUC(0-inf) [13]: 490 ng·h/mL
IC50 (MAP kinase p38): > 30000 nM
Kd (eIF-2-alpha kinase GCN2): 2700 nM
Kd [14]: 5400 nM
Kd [15]: 3200 nM
Kd [16]: 390 nM
Kd [17]: 1800 nM
microsomal CLint [18]: 30 µL/min/mg
Papp B→A at 10 µM [19]: 11.5 ×10⁻⁶ cm/s
half-life [20]: 2.6 h
Kd [21]: 1400 nM
Kd [22]: 1300 nM
Kd (LIM domain kinase 2): 2800 nM
Kd [23]: 120 nM
Kd [24]: 620 nM
microsomal CLint [25]: 30 µL/min/mg
Cmax (Rattus norvegicus [26]): 3680 ng/mL
Kd [27]: 11000 nM
Kd [28]: 2100 nM
bioavailability [29]: 13%
Kd (LIM domain kinase 1): 870 nM
Kd [30]: 1900 nM
Kd [31]: 440 nM
Kd [32]: 1500 nM
Kd [33]: 4300 nM
half-life [34]: 4 h
bioavailability [35]: 7%
Kd [37]: 1800 nM
Kd [38]: 0.75 nM
Cmax (Rattus norvegicus [39]): 91 ng/mL
half-life [40]: 2.9 h
microsomal CLint [41]: 52 µL/min/mg
solubility thermodynamic [42]: 3.9 µg/mL (≈ 7.02 µM)
Kd [43]: 4800 nM
Kd [44]: 2700 nM
Kd [45]: 2400 nM
Kd [46]: 4000 nM
Papp A→B at 10 µM [47]: 0.2 ×10⁻⁶ cm/s
SMILES: CS(=O)(=O)CCCOc1cccc2c1ccn2-c1ccnc(N[C@H]2CC[C@H](C(=O)N3CCC(O)CC3)CC2)n1
Kd [9]: 1300 nM
Kd [36]: 880 nM
